# Only some compounds are listed: those with a hit (about 3.8% of all), similar ones and a draw of the others.
# KCNK9 block: KCNK9 potassium channel inhibitors, primary screen, HEK293 cells, thallium flux. FluxOR thallium flux fluorescence; active compounds read low. B-score at 10 µM. actives 1.2% (n = 310,000). AID 488922, 2010;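 active = ratio B-score over 3 SD below the library mean, with starting fluorescence within 5 SD of its mean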;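 also: negative B-score means less thallium flux so channel inhibition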
# KCNQ1 act: potentiators or activators of KCNQ1 channel, primary screen, cell-based, thallium flux, high-throughput. Potassium voltage-gated channel subfamily KQT member 1 (Homo sapiens), P51787. actives 0.35% (n = 310,000). B-score at 10 µM. CHO-K1 KCNQ1, thallium flux FluxOR fluorescence; active compounds read high;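 active = fluorescence ratio B-score, a plate-corrected score, at least three library SD, with initial intensity B-score within 5 SD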
# Target sequence (P51787 whole entry, looked up): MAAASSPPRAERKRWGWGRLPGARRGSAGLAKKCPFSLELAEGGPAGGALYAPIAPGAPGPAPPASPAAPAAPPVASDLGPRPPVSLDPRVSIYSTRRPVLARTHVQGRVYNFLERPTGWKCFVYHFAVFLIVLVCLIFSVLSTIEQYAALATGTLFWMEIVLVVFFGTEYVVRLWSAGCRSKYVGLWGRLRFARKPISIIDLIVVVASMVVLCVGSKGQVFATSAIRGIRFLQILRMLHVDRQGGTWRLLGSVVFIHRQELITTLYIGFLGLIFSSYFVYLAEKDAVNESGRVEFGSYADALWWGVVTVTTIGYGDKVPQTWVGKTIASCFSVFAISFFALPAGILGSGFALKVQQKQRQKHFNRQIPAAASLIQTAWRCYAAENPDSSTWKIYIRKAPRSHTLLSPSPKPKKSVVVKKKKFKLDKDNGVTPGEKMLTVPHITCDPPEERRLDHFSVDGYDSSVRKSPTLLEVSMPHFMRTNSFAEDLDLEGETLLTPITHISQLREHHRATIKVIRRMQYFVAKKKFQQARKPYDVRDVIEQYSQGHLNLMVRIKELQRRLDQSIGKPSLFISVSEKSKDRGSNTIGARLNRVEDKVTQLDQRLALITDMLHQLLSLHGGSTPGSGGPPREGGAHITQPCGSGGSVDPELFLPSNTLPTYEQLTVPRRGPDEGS
#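 Assay system: CHO-K1 cells stably expressing KCNQ1. Medium: assay buffer for compound exposure, DMSO matched across wells. Timing: 37 °C overnight plating, 90-min dark dye load, 20-min compound pretreatment. Signal: kinetic FluxOR fluorescence, 10 s baseline plus 110 s post-stimulus.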
# Kir21 inh: inhibitors of mouse Kir2.1 inward-rectifier potassium channel; B-score at 10 µM; actives 0.85% (n = 310,000); Inward rectifier potassium channel 2 (Mus musculus), P35561; AID 1672, 2009; HEK293-Kir2.1, FluxOR thallium flux fluorescence; active compounds read low;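 active = fluorescence ratio B-score at or below minus 3 SD of library scores, with starting-brightness B-score within 2 SD, cut at about -4.2 in these data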;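 also: channel flux triggered by added potassium and thallium sulfate stimulus; B-score of peak minus minimum fluorescence over baseline after thallium stimulus; more negative B-score means stronger Kir2.1 block with less thallium influx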
# hERG protect: hERG rescue from dofetilide block, primary screen, cell-based, CHO-hERG, FluxOR thallium flux, dofetilide IC70. Voltage-gated inwardly rectifying potassium channel KCNH2 (Homo sapiens), Q12809. dofetilide IC70 present. activation (rescue from dofetilide block), less the hit threshold, % at 10 µM. actives 0.51% (n = 310,000). AID 1511, 2009;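 active = activation above the mean of controls blocked by dofetilide plus 5 SD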;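 also: thallium influx through hERG after potassium depolarization seen as dye fluorescence rise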
# KCNK3 inh: human KCNK3 channel inhibitors, primary screen, CHO cells, FluxOR thallium flux, B-score | FluxOR fluorescence; active compounds read low | B-score at 10 µM | actives 0.84% (n = 340,000);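 active = B-score under library mean minus 4 SD, starting fluorescence ratio at most library mean plus 5 SD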;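 also: more negative B-score means stronger inhibition of thallium flux through KCNK3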
# KCNQ1 block: inhibitors of human KCNQ1 channel, primary screen, cell-based, thallium flux, high-throughput; CHO-K1 KCNQ1, FluxOR thallium flux fluorescence; active compounds read high; Potassium voltage-gated channel subfamily KQT member 1 (Homo sapiens), P51787; B-score at 10 µM; actives 1.3% (n = 310,000); AID 2642, 2010;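 active = compounds whose thallium flux B-score, printed positive for inhibition, exceeds three library SD while starting fluorescence stays within three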;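 also: channel opened by potassium depolarization with thallium stimulus after 20 min compound exposure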
# KCNK9 block conf: KCNK9 potassium channel inhibitors, confirmation, HEK293 cells, thallium flux, duplicate | shares compounds with KCNK9 block | FluxOR thallium flux fluorescence | inhibition, % at 10 µM | actives 43% (n = 4,900);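 active = thallium signal inhibited by more than 5 SD of the compound-free buffer control wells, on both duplicate plates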;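 also: 0% = assay buffer control wells without compound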
# Kir21 sel: mouse Kir2.1 channel inhibition, confirmation, selectivity assay for KCNK9 modulator project, cell-based, HEK293, thallium flux | shares compounds with KCNK9 block | Kir2.1 cells, FluxOR thallium flux fluorescence | inhibition, % at 10 µM | actives 4% (n = 4,900) | AID 492993, 2010;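 active = thallium signal drop more than 5 SD beyond the mean of the no-compound control wells, seen in both duplicate plates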;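 also: signal is fluorescence rise after thallium addition divided by baseline fluorescence; plate controls were assay buffer only for no effect and full block by chlorpromazine control for full effect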
# HEK293 Tl ctr: thallium flux in non-induced HEK293 cells, confirmation, counter-screen for KCNK9 inhibitor project, cell-based, second counter screen, non-induced KCNK9-HEK293; shares compounds with KCNK9 block; FluxOR thallium flux; inhibition, % at 10 µM; actives 40% (n = 4,900); AID 492997, 2010;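 active = thallium signal drop beyond 5 SD of the untreated control mean, on both duplicate plates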;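 also: plate controls were buffer only IC0 wells for no effect and SID17386958 at its maximal inhibitory level for full effect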
# * hit, by the source's call; i = inactive; . = no result given.
SMILES,KCNK9 block,KCNQ1 act,Kir21 inh,hERG protect,KCNK3 inh,KCNQ1 block,KCNK9 block conf,Kir21 sel,HEK293 Tl ctr
COc1cccc(OC)c1CN1CCCC(C(=O)c2ccccc2SC)C1 (stereo not given),i,i,-1.9,-24,i,i,i,i,i
Cc1cccc(OCCCC(=O)N2CCCc3ccccc32)c1C,i,i,-0.4,-17,i,i,i,i,i
CCc1cccc(CC)c1NC(=O)C(CC)Sc1nc2ccncc2[nH]1 (stereo not given),i,i,-0.76,-10,i,i,.,.,.
COC(c1ccccc1)c1nnc(CCC(=O)N(C)Cc2cccc(-n3cccn3)c2)o1 (stereo not given),i,i,-3,-15,i,i,.,.,.
CCN(CC)S(=O)(=O)c1ccc(C)c(NC(=O)CNCCN(C(C)C)C(C)C)c1,i,i,-0.02,-12,i,i,.,.,.
S=C(c1ccc(-c2cc(Cl)ccc2Cl)o1)N1CCCCC1,-12*,i,-1.1,-8,i,i,46%*,i,42%*
Cc1cc(NC(=O)Cn2nc(-c3cccs3)ccc2=O)cc(C)c1Br,-8.3*,i,-0.4,-2,i,i,36%*,i,26%*
CCOC(=O)c1c(-c2ccc(-c3ccccc3)cc2)csc1NC(=O)CNCCN(C)C,-10*,i,-3.7,-31,i,6*,57%*,32%*,29%*
O=c1cc(CN2CCN(Cc3ccccc3)CC2)c2cc3c(cc2o1)CCC3,i,i,-0.02,-9,i,i,i,i,i
COc1ccc(CCN2C(=O)c3cccc4cccc(c34)C2=O)cc1OC,i,i,-0.03,-8,i,i,.,.,.
CCCCN(CCCC)c1ccc(C(=O)c2ccccc2C(=O)O)c(O)c1,i,18*,1.1,-26,i,i,i,i,i
N#C/C(=C/c1ccc(N2CCOCC2)o1)c1ccc(Cl)cc1,-10*,i,0.2,-23,i,i,74%*,38%*,80%*
CCOC(=O)C1CCCN(C2=NC(=O)/C(=C/c3ccc(N(C)C)cc3)S2)C1 (stereo not given),-8.4*,i,-5.8,-29,i,8*,56%*,i,86%*
C=CCNC(N)=S,i,i,-0.05,-7,i,i,.,.,.
Cc1cc(O)c(NC(=O)c2cc([N+](=O)[O-])ccc2Cl)cc1C,-14*,i,-0.73,-17,i,i,62%*,i,i
Cc1ccc(CN(C)C(=O)c2cc(COc3cccc(C(F)(F)F)c3)on2)o1,i,i,-4.6*,-13,i,i,i,i,32%*
O=C(CSc1nnc(NC(=O)c2c(F)cccc2F)s1)NCc1ccc(F)cc1,i,i,0.81,-5,i,i,.,.,.
CC(C)(C)c1ccc(C(=O)Cn2nc(C(=O)O)c3ccccc3c2=O)cc1,i,i,0.33,-13,i,i,.,.,.
OCC1(Cc2ccc(Cl)cc2)CCN(Cc2ccc(F)c(F)c2)CC1,i,i,-0.93,-9,i,i,.,.,.
CC(C)=CCN1CCN(Cc2cnc(-c3ccccc3)s2)CC1CCO (stereo not given),i,i,-1.4,-13,i,i,.,.,.
CCC1=NN2C(=N)/C(=C\c3cccn3-c3ccc(Br)cc3)C(=O)N=C2S1,i,i,1.9,-8,i,i,.,.,.
COc1ccccc1NC(=O)c1ccc(-c2ccc(Br)cc2)o1,-11*,i,1.8,-2,i,i,33%*,i,30%*
COC(=O)c1ccccc1NC(=O)C1CCCN(S(=O)(=O)c2ccc(F)cc2)C1 (stereo not given),i,i,1.4,-1,i,i,i,i,i
CC1CCCN(C(=O)N2c3ccccc3Sc3ccccc32)C1 (stereo not given),-11*,i,0.63,-11,i,i,52%*,i,44%*
O=C(COc1ccccc1[N+](=O)[O-])N/N=C/c1cccs1,i,i,1.7,-5,i,i,.,.,.
SMILES,KCNK9 block,KCNQ1 act,Kir21 inh,hERG protect,KCNK3 inh,KCNQ1 block,KCNK9 block conf,Kir21 sel,HEK293 Tl ctr
Cc1ccc(-c2nn(C(C)(C)C)c3ncnc(NS(=O)(=O)c4ccc([N+](=O)[O-])cc4)c23)cc1,i,i,0.85,-11,i,i,i,i,i
COc1ccccc1-n1c(SCC(=O)NC2CCS(=O)(=O)C2)nc2cc([N+](=O)[O-])ccc21 (stereo not given),i,i,0.88,2,i,i,.,.,.
COC(=O)c1cc(=O)n(CCc2ccc(OC)cc2)c(=Nc2ccc(F)c(Cl)c2)s1,i,i,-0.75,-12,i,i,.,.,.
O=C(c1ccccc1Cl)c1c(O)c2ccccc2oc1=O,i,i,-0.09,-5,i,i,.,.,.
O=C(COC(=O)CNC(=O)C1CCCCC1)Nc1cc(C(F)(F)F)ccc1Cl,.,.,.,.,i,.,.,.,.
COc1ccc(S(=O)(=O)Nc2cccc(S(=O)(=O)N3CCCCCC3)c2)cc1,-8.2*,i,-2,-15,i,i,42%*,i,28%*
Brc1cc2c(cc1C1Nc3ccccc3C3C=CCC31)OCO2 (stereo not given),-8.3*,i,2.2,-12,i,i,56%*,i,42%*
